Data taken from ChEMBL document CHEMBL1681779, “Design, synthesis and docking study of 5-amino substituted indeno[1,2-c]isoquinolines as novel topoisomerase I inhibitors” (Bioorg Med Chem, 2011).
The source made the active and inactive calls. The calls are words filed in the database; no cut-off is given here.

Assays:
HL-60 = experiment: Cytotoxicity against human HL60 cells by MTT assay; format: functional, cell-based
[1] = target: T1, DNA topoisomerase 1 (Homo sapiens) (UniProt P11387); experiment: Inhibition of DNA topoisomerase 1 relative to 0.1 uM camptothecin
T1 sequence (whole entry): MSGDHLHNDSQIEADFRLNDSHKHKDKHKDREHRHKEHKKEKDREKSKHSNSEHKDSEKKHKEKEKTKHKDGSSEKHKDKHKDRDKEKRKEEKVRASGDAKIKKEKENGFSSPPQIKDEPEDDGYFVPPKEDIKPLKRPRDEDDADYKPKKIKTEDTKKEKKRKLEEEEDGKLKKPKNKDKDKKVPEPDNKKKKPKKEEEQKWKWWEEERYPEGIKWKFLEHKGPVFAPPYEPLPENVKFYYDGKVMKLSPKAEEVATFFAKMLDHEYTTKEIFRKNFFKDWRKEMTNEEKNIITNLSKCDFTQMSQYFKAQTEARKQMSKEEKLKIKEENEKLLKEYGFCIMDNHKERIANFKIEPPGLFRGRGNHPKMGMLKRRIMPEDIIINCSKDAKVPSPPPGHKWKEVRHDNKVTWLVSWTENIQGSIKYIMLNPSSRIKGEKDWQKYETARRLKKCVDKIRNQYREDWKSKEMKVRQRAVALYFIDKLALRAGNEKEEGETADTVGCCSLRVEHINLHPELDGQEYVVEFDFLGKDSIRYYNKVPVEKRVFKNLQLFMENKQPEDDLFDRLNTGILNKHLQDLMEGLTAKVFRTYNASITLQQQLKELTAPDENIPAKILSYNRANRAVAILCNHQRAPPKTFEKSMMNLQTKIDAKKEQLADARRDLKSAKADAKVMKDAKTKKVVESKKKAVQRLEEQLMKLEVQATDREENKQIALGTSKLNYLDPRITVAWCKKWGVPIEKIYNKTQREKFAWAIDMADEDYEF
Procedure, shortened: (§1)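 Relaxation assay with 500 ng supercoiled pBR322 DNA as substrate and 1 unit topo I. Reactions were run with or without compound, with camptothecin as reference, for 30 min at 37 °C.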

[2] = target: T1, DNA topoisomerase 1 (Homo sapiens); experiment: Inhibition of DNA topoisomerase 1-mediated supercoiled DNA relaxation at 0.1 mg/mL by agarose gel electrophoresis; procedure, shortened: as §1
A549 = experiment: Cytotoxicity against human A549 cells by sulforhodamine B assay
Col2 = experiment: Cytotoxicity against human Col2 cells by sulforhodamine B assay
HT-1080 = experiment: Cytotoxicity against human HT1080 cells by sulforhodamine B assay
SNU-638 = experiment: Cytotoxicity against human SNU638 cells by sulforhodamine B assay
SK-MEL-2 = experiment: Cytotoxicity against human SK-MEL-2 cells at 0.001 mg/ml; format: functional, cell-based

inhibition [1]	inhibition [2]	Structure (SMILES)	IC50 (HL-60)	IC50 (A549)	IC50 (Col2)	IC50 (HT-1080)	IC50 (SNU-638)	Activity (SK-MEL-2)
Active	Active	O=C1c2ccccc2-c2nc(N3CCNCC3)c3ccccc3c21	4.68 µM	8.52 µM	7.99 µM	2.01 µM	8.25 µM	–
–	Active	c1ccc2c(c1)Cc1c-2nc(N2CCOCC2)c2ccccc12	8.65 µM	5.69 µM	4.42 µM	1.24 µM	2.58 µM	–
Active	–	NCCNc1nc2c(c3ccccc13)C(=O)c1ccccc1-2	10.4 µM	0.85 µM	1.43 µM	9.6 µM	1.68 µM	–
Active	Active	CN1CCN(c2nc3c(c4ccccc24)C(=O)c2ccccc2-3)CC1	6.35 µM	8.19 µM	7.77 µM	5.36 µM	7.98 µM	–
–	–	CN1CCN(c2nc3c(c4ccccc24)C(C)(O)c2ccccc2-3)CC1 (stereo unspecified)	79.9 µM	92.5 µM	58 µM	22.2 µM	58.2 µM	–
–	–	CN1CCN(c2nc3c(c4ccccc24)C(O)c2ccccc2-3)CC1 (stereo unspecified)	13.4 µM	18.1 µM	28.3 µM	4.87 µM	9.01 µM	–
Active	–	CCCCCCC1(O)c2ccccc2-c2nc(N3CCN(C)CC3)c3ccccc3c21 (stereo unspecified)	8.55 µM	7.21 µM	6.24 µM	2.57 µM	12.4 µM	–
–	Active	CN1CCCN(c2nc3c(c4ccccc24)Cc2ccccc2-3)CC1	3.33 µM	5.46 µM	2.13 µM	0.25 µM	8.24 µM	–
–	–	O=C1c2ccccc2-c2nc(N3CCOCC3)c3ccccc3c21	> 100 µM	> 100 µM	96.9 µM	69.2 µM	> 100 µM	–
–	Active	CCN1CCN(c2nc3c(c4ccccc24)Cc2ccccc2-3)CC1	9.98 µM	8.19 µM	7.74 µM	19 µM	3.25 µM	–
–	–	CC(=O)OC1c2ccccc2-c2nc(N3CCOCC3)c3ccccc3c21 (stereo unspecified)	15.9 µM	8.3 µM	7.87 µM	58.3 µM	6.99 µM	–
–	–	CCCCNc1nc2c(c3ccccc13)C(=O)c1ccccc1-2	> 100 µM	> 100 µM	> 100 µM	48.2 µM	> 100 µM	–
–	Active	CN1CCN(c2nc3c(c4ccccc24)Cc2ccccc2-3)CC1	5.87 µM	11.4 µM	10.1 µM	3.85 µM	19.8 µM	–
Active	Active	CCN1CCN(c2nc3c(c4ccccc24)C(=O)c2ccccc2-3)CC1	4.21 µM	7.1 µM	6.45 µM	1.23 µM	5.85 µM	–
–	–	CC1c2ccccc2-c2c1c1ccccc1c(=O)n2C (stereo unspecified)	–	–	–	–	–	Active
–	–	CCN1CCN(c2nc3c(c4ccccc24)C(O)c2ccccc2-3)CC1 (stereo unspecified)	29.4 µM	20.9 µM	19.2 µM	8.66 µM	18.9 µM	–
–	–	OC1c2ccccc2-c2nc(N3CCOCC3)c3ccccc3c21 (stereo unspecified)	99.2 µM	93.3 µM	> 100 µM	> 100 µM	> 100 µM	–
–	Active	CCCCNc1nc2c(c3ccccc13)Cc1ccccc1-2	19.6 µM	27.7 µM	75.2 µM	4.39 µM	22.2 µM	–
Active	Active	CN1CCCN(c2nc3c(c4ccccc24)C(=O)c2ccccc2-3)CC1	1.28 µM	1.05 µM	0.27 µM	0.54 µM	1.36 µM	–
